{"source": "paper PMC2217059", "about": "(The Journal of General Physiology, 1997)", "key": {"[1]": {"biological_target": "T1, Na,K-ATPase (Sus scrofa, UniProt P05024)", "experiment": "Na,K-ATPase activity", "assay_type": "biochemical, pig"}, "[2]": {"settings": "I around 0.1 M, cited from earlier work"}, "[3]": {"system": "H+-translocating Mg-ATPases from tissues of higher plants", "settings": "ref Sze, 1985, Jacoby, 1987, Blumwald et al.; cited from earlier work"}, "[4]": {"biological_target": "T1, Na,K-ATPase", "experiment": "Effect of NO3− on ADP-binding, competitive model of Fig. 4", "parameters": "species or system pig", "settings": "line through (0,1); I 78–228 mM and constant I 178 mM", "method_in_brief": "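ADP-binding affinities for pig kidney membrane Na,K-ATPase were determined by centrifugation binding at 0–2°C. Kdiss/KA was plotted against [NO3−] for the NaNO3 series (I 78–228 mM). […] A line through (0,1) was fitted, and KN for ENO3 was taken as the reciprocal slope.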"}, "[5]": {"biological_target": "T1, Na,K-ATPase", "experiment": "K+-dependent p-nitrophenylphosphatase", "assay_type": "biochemical, pig", "method_in_brief": "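K+-pNPPase was assayed at 37°C, pH 7.4, in 30 mM histidine/HCl with 10 pmol enzyme·ml−1, 20 mM MgCl2, K+ salts and 10 mM Na2pNPP (basal I ~90 mM). Substrate-dependence runs varied Na2pNPP at 0.05–0.4 M KCl. After 3 min, reactions were stopped with ice-cold TCA (final 5%) and p-nitrophenol was measured. Blanks were reagent blanks without enzyme. Results are the mean of two to four experiments.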"}, "[6]": {"system": "Na,K-ATPase mutant Lys480Glu", "settings": "ref Wang and Farley, 1992; cited from earlier work"}, "[7]": {"system": "Na,K-ATPase Asp369 substituted with Asn or Ala", "settings": "Asp369 substituted with uncharged Asn or Ala; ref Pedersen et al., 1996; cited from earlier work"}, "[8]": {"biological_target": "T1, Na,K-ATPase", "experiment": "Equilibrium binding of 14C-ADP to membrane-bound Na,K-ATPase", "parameters": "species or system pig", "settings": "for Kd: read-out: K diss for ADP-binding", "method_in_brief": "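The enzyme was membrane-bound Na,K-ATPase from pig kidney outer medulla, SDS-extracted. It was mixed on ice with water or Na+ salt in imidazole/sucrose/EDTA (pH 7.4), then with 14C-ADP (stock 40 μM) in Tris buffer (pH 6.3). NO3− and SO4 2− series used enzyme washed into buffer titrated with HNO3 or H2SO4. Final pH was 7.65–7.82 and basal I 78 mM. Samples were centrifuged at 100,000 g for 60 min at 0–2°C; bound ADP was total minus supernatant. Kdiss came from nonlinear regression with a common Bmax per series.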"}, "[9]": {"biological_target": "Na,K-ATPase", "settings": "read-out: K diss, Na+-form (E1-form), I < 0.1 M, ref Nørby and Jensen, 1971, Hegyvary and Post, Jørgensen, 1975, Skou and Esmann, 1981; cited from earlier work"}, "[10]": {"biological_target": "T1, Na,K-ATPase", "settings": "cited from earlier work"}}, "note": "Several values for one entry are separate records, joined by “and”; a condition that tells them apart may be missing. Equal entries are not always repeated. Where two headings read alike, the source gives them in different places."}
{"molecule": "O=S(=O)([O-])[O-].[Na+].[Na+]", "note": "[Na2SO4]", "values": [{"measurement": "inhibitory effect on Na,K-ATPase activity, less than that of NaCl", "setting": "[1]; activity plotted versus I, 20 mM KCl, 3 mM ATP, 4 mM MgCl2", "result": "10–30%"}]}
{"molecule": "NC(CO)(CO)CO", "note": "[TrisH^+]", "values": [{"measurement": "pKa", "setting": "[2]; ref Perrin, 1965", "result": 8.8}]}
{"molecule": "O=[N+]([O-])O", "note": "[NO3 ^−]", "values": [{"measurement": "K 0.5 of inhibition", "setting": "[3]", "result": "10 to 50", "unit": "mM"}, {"measurement": "slope of K diss/K A versus [NO3−]", "setting": "[4]", "result": "0.0309 ± 0.0006 mM⁻¹ and 0.031 mM⁻¹"}, {"measurement": "specific anion effect on K+-pNPPase activity", "setting": "[5]; KNO3 compared with KCl, 10 mM Na2pNPP, also 25 mM pNPP", "result": "does not have any special effect"}]}
{"molecule": "c1c[nH]cn1", "note": "[imidazoleH^+]", "values": [{"measurement": "pKa", "setting": "[2]; ref Perrin, 1965", "result": 7.5}]}
{"molecule": "CC(=O)[O-].[Na+]", "note": "[Na-acetate]", "values": [{"measurement": "effect on Na,K-ATPase activity compared with NaCl", "setting": "[1]; up to 800 mM, not shown", "result": "the same results as with NaCl"}]}
{"molecule": "Nc1ncnc2c1ncn2[C@@H]1O[C@H](COP(=O)(O)OP(=O)(O)OP(=O)(O)O)[C@@H](O)[C@H]1O", "note": "[ATP]", "values": [{"measurement": "reduction of affinity for ATP", "setting": "[6]", "result": "~10", "unit": "fold"}, {"measurement": "increase in affinity for ATP at the high-affinity site", "setting": "[7]", "result": "20–30 fold"}, {"measurement": "change of K m for ATP with increasing I", "setting": "[1]; 20 mM KCl, [Mgtot] = [ATP] + 1 mM, 0.16–0.75 M NaCl, 37°C, pH 7.4", "result": "slight decrease"}]}
{"molecule": "O=C(O)CN(CCN(CC(=O)O)CC(=O)O)CC(=O)O", "note": "[H2EDTA^2−]", "values": [{"measurement": "pKa", "setting": "[2]; ref Kortüm et al., 1961", "result": 6.5}]}
{"molecule": "Nc1ncnc2c1ncn2[C@@H]1O[C@H](COP(=O)(O)OP(=O)(O)O)[C@@H](O)[C@H]1O", "note": "[ADP]", "values": [{"measurement": "decrease of apparent affinity for ADP with salt", "setting": "[8]; 0–0.5 M NaCl, Na2SO4, NaNO3, 0.1 M Na-acetate, NaSCN, NaClO4", "result": "up to 30 times"}, {"measurement": "Bmax of ADP-binding", "setting": "[8]; Exp. A2, NaCl series, [Cl−] 119 mM, I 178 mM", "result": "1.20 ± 0.01", "unit": "µM"}, {"measurement": "Bmax of ADP-binding", "setting": "[8]; Exp. A3, NaCl series, [Cl−] 219 mM, I 278 mM", "result": "1.20 ± 0.02", "unit": "µM"}, {"measurement": "Bmax of ADP-binding", "setting": "[8]; Exp. A4, NaCl series, [Cl−] 319 mM, I 378 mM", "result": "1.13 ± 0.11", "unit": "µM"}, {"measurement": "Bmax of ADP-binding", "setting": "[8]; Exp. A5, NaCl series, [Cl−] 394 mM, I 453 mM", "result": "1.29 ± 0.09", "unit": "µM"}, {"measurement": "Bmax of ADP-binding", "setting": "[8]; Exp. A6, NaCl series, [Cl−] 469 mM, I 528 mM", "result": "1.20 ± 0.11", "unit": "µM"}, {"measurement": "Bmax of ADP-binding", "setting": "[8]; Exp. A7, NaCl series, [Cl−] 519 mM, I 578 mM", "result": "0.98 ± 0.09", "unit": "µM"}, {"measurement": "Bmax of ADP-binding", "setting": "[8]; Exp. B1, Na2SO4 series, [SO4 2−] 6 mM, I 78 mM", "result": "1.70 ± 0.04", "unit": "µM"}, {"measurement": "Bmax of ADP-binding", "setting": "[8]; Exp. B2, Na2SO4 series, [SO4 2−] 6 mM, I 78 mM", "result": "1.73 ± 0.02", "unit": "µM"}, {"measurement": "Bmax of ADP-binding", "setting": "[8]; Exp. B3, Na2SO4 series, [SO4 2−] 36 mM, I 168 mM", "result": "1.71 ± 0.02", "unit": "µM"}, {"measurement": "Bmax of ADP-binding", "setting": "[8]; Exp. B4, Na2SO4 series, [SO4 2−] 66 mM, I 258 mM", "result": "1.77 ± 0.03", "unit": "µM"}, {"measurement": "Bmax of ADP-binding", "setting": "[8]; Exp. B5, Na2SO4 series, [SO4 2−] 96 mM, I 348 mM", "result": "1.72 ± 0.06", "unit": "µM"}, {"measurement": "Bmax of ADP-binding", "setting": "[8]; Exp. B6, Na2SO4 series, [SO4 2−] 126 mM, I 438 mM", "result": "1.96 ± 0.10", "unit": "µM"}, {"measurement": "Bmax of ADP-binding", "setting": "[8]; Exp. B7, Na2SO4 series, [SO4 2−] 156 mM, I 528 mM", "result": "1.77 ± 0.08", "unit": "µM"}, {"measurement": "Bmax of ADP-binding", "setting": "[8]; Exp. C1, NaNO3 series, [NO3−] 19 mM, I 78 mM", "result": "1.80 ± 0.02", "unit": "µM"}, {"measurement": "Bmax of ADP-binding", "setting": "[8]; Exp. C2, NaNO3 series, [NO3−] 24 mM, I 83 mM", "result": "1.83 ± 0.03", "unit": "µM"}, {"measurement": "Bmax of ADP-binding", "setting": "[8]; Exp. C3, NaNO3 series, [NO3−] 49 mM, I 108 mM", "result": "1.80 ± 0.03", "unit": "µM"}, {"measurement": "Bmax of ADP-binding", "setting": "[8]; Exp. C4, NaNO3 series, [NO3−] 79 mM, I 138 mM", "result": "1.84 ± 0.04", "unit": "µM"}, {"measurement": "Bmax of ADP-binding", "setting": "[8]; Exp. C5, NaNO3 series, [NO3−] 79 mM, I 138 mM", "result": "1.84 ± 0.01", "unit": "µM"}, {"measurement": "Bmax of ADP-binding", "setting": "[8]; Exp. C6, NaNO3 series, [NO3−] 109 mM, I 168 mM", "result": "1.78 ± 0.06", "unit": "µM"}, {"measurement": "Bmax of ADP-binding", "setting": "[8]; Exp. C7, NaNO3 series, [NO3−] 139 mM, I 198 mM", "result": "1.80 ± 0.06", "unit": "µM"}, {"measurement": "Bmax of ADP-binding", "setting": "[8]; Exp. C8, NaNO3 series, [NO3−] 169 mM, I 228 mM", "result": "1.82 ± 0.08", "unit": "µM"}, {"measurement": "Kd", "setting": "[8]; 19 mM Cl− + 100 mM Na+ salt of ClO4−, I 178 mM", "result": "38.6 ± 0.7", "unit": "µM"}, {"measurement": "Kd", "setting": "[8]; 19 mM Cl− + 100 mM Na+ salt of NO3−, I 178 mM", "result": "3.24 ± 0.05", "unit": "µM"}, {"measurement": "Kd", "setting": "[8]; 19 mM Cl− + 100 mM Na+ salt of SCN−, I 178 mM", "result": "18.3 ± 0.2", "unit": "µM"}, {"measurement": "Kd", "setting": "[8]; 19 mM Cl− + 100 mM Na-acetate, I 178 mM", "result": "0.635 ± 0.004", "unit": "µM"}, {"measurement": "Kd", "setting": "[8]; 19 mM Cl− + 100 mM NaCl (Cl−), I 178 mM", "result": "0.64 ± 0.007", "unit": "µM"}, {"measurement": "Kd", "setting": "[9]", "result": "< 1", "unit": "µM"}]}
{"molecule": "[K+]", "note": "[K^+]", "values": [{"measurement": "K 0.5 for K+, chosen for the model", "setting": "[10]; K+-pNPPase model with Na+/K+ competition, ref Beaugé et al., 1984", "result": 2, "unit": "mM"}]}
{"molecule": "O=[N+]([O-])c1ccc(OP(=O)(O)O)cc1", "note": "[pNPP, p-nitrophenylphosphate]", "values": [{"measurement": "K m for pNPP", "setting": "[10]; low ionic strength, ref Skou, 1974, Campos et al., 1988, Fig. 9 in this paper", "result": "2–3 mM"}, {"measurement": "K 0.5 for pNPP", "setting": "[5]; 0.125 M ClO4−", "result": "~5.5", "unit": "mM"}, {"measurement": "K 0.5 for pNPP", "setting": "[5]; 0.125 M Cl−", "result": "about 4.5 mM"}, {"measurement": "K m for pNPP", "setting": "[5]; highest values reached with increasing [KCl] (0.05–0.6 M KCl), 37°C, pH 7.4", "result": "10–12 mM"}]}
